Data published in ChEMBL document CHEMBL1123497, “Structure-activity studies of 4,6-disubstituted 2-(morpholinocarbonyl)furo[3,2-b]indole derivatives with analgesic and antiinflammatory activities” (1986).

Legend:
Assay type in all cases: functional
Mus musculus [1] = species on record: Mus musculus; experiment: Inhibition of acetic acid induced writhing in mice.
Outline: (§1)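 Mice received drug orally 30 min before an ip injection of 0.7% acetic acid (10 mL/kg). Writhes were counted 10–20 min after injection, and % inhibition was taken against a control group. ED50 and 95% confidence limits came from the Litchfield–Wilcoxon method.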

Mus musculus [2] = species on record: Mus musculus; experiment: Analgesic activity by acetic acid writhing assay in mice; set-up: concentration or dose not given beside the values; outline: as §1
Rattus norvegicus [3] = experiment: Antiinflammatory activity by Carrageenan edema assay in rats; set-up: concentration or dose not given beside the values; unit not given here
Outline: (§2)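 Groups of six male Wistar rats (130–170 g) were dosed orally 60 min before a subplantar injection of 0.5% λ-carrageenin suspension (0.1 mL/rat) into the left hind paw. Foot volume was measured every 60 min for 360 min, and % swelling was compared with controls. ED50 and 95% confidence limits came from Litchfield–Wilcoxon. Screening used % edema inhibition at 100 mg/kg po.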

Rattus norvegicus [4] = experiment: Compound was evaluated for antiinflammatory activity by Carrageenan edema assay in rats; outline: as §2
Rattus norvegicus [5] = species on record: Rattus norvegicus; experiment: Compound was evaluated for analgesic activity in Randall-Selitto test in inflamed foot rats
Outline: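 Groups of six male Wistar rats (90–110 g) received 20% yeast suspension (0.1 mL/rat) subplantar into the right hind paw, then oral drug 120 min later. Pain threshold was read every 60 min for 240 min. A rise of more than 50% over the control group counted as positive. ED50 and 95% confidence limits came from Litchfield–Wilcoxon.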

Rattus norvegicus [6] = species on record: Rattus norvegicus; experiment: Compound was evaluated for antipyretic activity in rats by yeast induced fever test
Outline: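 Groups of six male Wistar rats (190–210 g) received 7.5% yeast suspension sc (10 mL/kg). Rats whose temperature rose by more than 1 °C were dosed orally 180 min later. Body temperature was recorded automatically every 60 min for 360 min, and % inhibition was compared with controls. ED50 and 95% confidence limits came from Litchfield–Wilcoxon.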

Rattus norvegicus [7] = species on record: Rattus norvegicus; experiment: Compound was evaluated for analgesic activity in Adjuvant-induced arthritic pain test in rats
Outline: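 Groups of six male SD rats (160–200 g) received 0.5% Mycobacterium butyricum suspension (0.1 mL/rat) intradermally into the distal tail. After 15–18 days, rats that vocalized on gentle flexion were dosed orally, and the pain response was checked every 60 min for 300 min. Absence of response counted as positive. ED50 and 95% confidence limits came from Litchfield–Wilcoxon.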

Mus musculus [8] = species on record: Mus musculus; experiment: Compound was evaluated for analgesic activity in Pressure test in mice
Outline: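 Groups of 10 male ddY mice (19–24 g) were dosed orally, and pain threshold to pressure was measured every 30 min for 120 min. A postdrug threshold raised more than 50% over the predrug value counted as positive. ED50 and 95% confidence limits came from Litchfield–Wilcoxon.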

Rattus norvegicus [9] = experiment: Compound was evaluated for antiinflammatory activity in rats by carrageenan edema test; outline: as §2
Rattus norvegicus [10] = species on record: Rattus norvegicus; experiment: Compound was evaluated for analgesic activity in Randall-Selitto test in normal foot rats
Mus musculus [11] = species on record: Mus musculus; experiment: Compound was evaluated for analgesic activity in Acetic acid writhing assay in mice; outline: as §1

SMILES | ED50 (Mus musculus [1]) | Inhibition (Mus musculus [2]) | Inhibition (Rattus norvegicus [3]) | also measured
CC(C)OC(=O)n1c2cc(C(F)(F)F)ccc2c2oc(C(=O)N3CCOCC3)cc21 | 4.7 mg/kg | 3% | 3 | –
CCCCCCCCn1c2cc(C(F)(F)F)ccc2c2oc(C(=O)N3CCOCC3)cc21 | – | – | 3 | –
CC(C)COC(=O)n1c2ccccc2c2oc(C(=O)N3CCOCC3)cc21 | – | 1% | 1 | –
CCOC(=O)n1c2cc(C(F)(F)F)ccc2c2oc(C(=O)N3CCOCC3)cc21 | 35.6 mg/kg | 3% | 3 | –
CCCCCCCCC(=O)n1c2cc(C(F)(F)F)ccc2c2oc(C(=O)N3CCOCC3)cc21 | – | 3% | 2 | –
COC(=O)n1c2cc(O)ccc2c2oc(C(=O)N3CCOCC3)cc21 | – | 1% | 1 | –
CCOC(=O)n1c2cc(C)ccc2c2oc(C(=O)N3CCOCC3)cc21 | – | 2% | 3 | –
CCCOC(=O)n1c2cc(C)ccc2c2oc(C(=O)N3CCOCC3)cc21 | – | 2% | 1 | –
CCCCOC(=O)n1c2cc(C(F)(F)F)ccc2c2oc(C(=O)N3CCOCC3)cc21 | 21.4 mg/kg | 3% | 3 | –
CC(C)Cn1c2cc(C(F)(F)F)ccc2c2oc(C(=O)N3CCOCC3)cc21 | – | 2% | 3 | –
CCCOC(=O)n1c2cc(OC)ccc2c2oc(C(=O)N3CCOCC3)cc21 | – | 2% | 1 | –
CCOC(=O)n1c2cc(F)ccc2c2oc(C(=O)N3CCOCC3)cc21 | – | 1% | 1 | –
CCCCOC(=O)n1c2cc(Cl)ccc2c2oc(C(=O)N3CCOCC3)cc21 | – | 3% | 2 | –
COC(=O)n1c2cc(C)ccc2c2oc(C(=O)N3CCOCC3)cc21 | – | 1% | 2 | –
CCCCCCn1c2cc(C(F)(F)F)ccc2c2oc(C(=O)N3CCOCC3)cc21 | 7.7 mg/kg | 3% | 3 | –
CC(C)OC(=O)n1c2cc(F)ccc2c2oc(C(=O)N3CCOCC3)cc21 | – | 2% | 1 | –
CCCCC(=O)n1c2cc(C(F)(F)F)ccc2c2oc(C(=O)N3CCOCC3)cc21 | 34.5 mg/kg | 3% | 3 | –
CC(C)OC(=O)n1c2cc(Cl)ccc2c2oc(C(=O)N3CCOCC3)cc21 | 21.4 mg/kg | 3% | 3 | –
CCCOC(=O)n1c2cc(Cl)ccc2c2oc(C(=O)N3CCOCC3)cc21 | – | 2% | 2 | –
COC(=O)n1c2cc(Cl)ccc2c2oc(C(=O)N3CCOCC3)cc21 | – | 1% | 1 | –
COC(=O)n1c2ccccc2c2oc(C(=O)N3CCOCC3)cc21 | – | 1% | – | Inhibition (Rattus norvegicus [4]): 2%
COc1ccc2c3oc(C(=O)N4CCOCC4)cc3n(C(=O)OCC(C)C)c2c1 | – | 3% | 1 | –
COC(=O)n1c2cc(F)ccc2c2oc(C(=O)N3CCOCC3)cc21 | – | 1% | 1 | –
O=C(Cn1c(=O)sc2ccc(Cl)cc21)N1CCN(CCO)CC1 [TIARAMIDE] | 74 mg/kg | – | – | ED50 (Rattus norvegicus [5]): 94.6 mg/kg; ED50 (Rattus norvegicus [6]): 171 mg/kg; ED50 (Rattus norvegicus [7]): 176 mg/kg; ED50 (Mus musculus [8]): 116 mg/kg; ED50 (Rattus norvegicus [9]): 119 mg/kg; ED50 (Rattus norvegicus [10]): > 160 mg/kg
CCCCOC(=O)n1c2cc(C)ccc2c2oc(C(=O)N3CCOCC3)cc21 | – | 2% | 1 | –
CC(C)CCCn1c2cc(C(F)(F)F)ccc2c2oc(C(=O)N3CCOCC3)cc21 | 6 mg/kg | 3% | 3 | –
CCOC(=O)n1c2cc(OC)ccc2c2oc(C(=O)N3CCOCC3)cc21 | – | 1% | 1 | –

SMILES | ED50 (Mus musculus [1]) | Inhibition (Mus musculus [2]) | Inhibition (Rattus norvegicus [3]) | also measured
CC(C)C(=O)n1c2cc(C(F)(F)F)ccc2c2oc(C(=O)N3CCOCC3)cc21 | 7.3 mg/kg | 3% | 3 | –
CCCCOC(=O)n1c2ccccc2c2oc(C(=O)N3CCOCC3)cc21 | – | 1% | 1 | –
CCOC(=O)n1c2cc(O)ccc2c2oc(C(=O)N3CCOCC3)cc21 | – | 2% | 1 | –
Cc1ccc2c3oc(C(=O)N4CCOCC4)cc3n(C(=O)OCC(C)C)c2c1 | – | 2% | 2 | –
CCCCC(CC)C(=O)n1c2cc(C(F)(F)F)ccc2c2oc(C(=O)N3CCOCC3)cc21 (stereo unspecified) | 0.7 mg/kg | 3% | 3 | ED50 (Rattus norvegicus [5]): 1.7 mg/kg; ED50 (Mus musculus [11]): 0.7 mg/kg; ED50 (Rattus norvegicus [6]): 0.059 mg/kg; ED50 (Rattus norvegicus [7]): 1.7 mg/kg; ED50 (Mus musculus [8]): 7 mg/kg; ED50 (Rattus norvegicus [9]): 5.4 mg/kg; ED50 (Rattus norvegicus [10]): 5.9 mg/kg
CCCCOC(=O)n1c2cc(OC)ccc2c2oc(C(=O)N3CCOCC3)cc21 | – | 2% | 1 | –
COC(=O)n1c2cc(C(F)(F)F)ccc2c2oc(C(=O)N3CCOCC3)cc21 | – | 1% | 1 | –
CC(C)COC(=O)n1c2cc(C(F)(F)F)ccc2c2oc(C(=O)N3CCOCC3)cc21 | – | 2% | 2 | –
CC(C)CC(=O)n1c2cc(C(F)(F)F)ccc2c2oc(C(=O)N3CCOCC3)cc21 | 6 mg/kg | 3% | 3 | –
CC(C)COC(=O)n1c2cc(Cl)ccc2c2oc(C(=O)N3CCOCC3)cc21 | – | 2% | 2 | –
Cc1ccc2c3oc(C(=O)N4CCOCC4)cc3n(C(=O)OC(C)C)c2c1 | 26 mg/kg | 3% | 3 | –
COC(=O)n1c2cc(OC)ccc2c2oc(C(=O)N3CCOCC3)cc21 | – | 1% | 1 | –
CCCOC(=O)n1c2cc(F)ccc2c2oc(C(=O)N3CCOCC3)cc21 | – | 2% | 1 | –
CCOC(=O)n1c2ccccc2c2oc(C(=O)N3CCOCC3)cc21 | – | 1% | 1 | –
CC(C)OC(=O)n1c2ccccc2c2oc(C(=O)N3CCOCC3)cc21 | – | 2% | 2 | –
COc1ccc2c3oc(C(=O)N4CCOCC4)cc3n(C(=O)OC(C)C)c2c1 | – | 2% | 1 | –
CCCOC(=O)n1c2ccccc2c2oc(C(=O)N3CCOCC3)cc21 | – | 1% | 1 | –
CCOC(=O)n1c2cc(Cl)ccc2c2oc(C(=O)N3CCOCC3)cc21 | – | 1% | 2 | –
CCCCCn1c2cc(C(F)(F)F)ccc2c2oc(C(=O)N3CCOCC3)cc21 | 10.9 mg/kg | 3% | 3 | –
CCCCn1c2cc(C(F)(F)F)ccc2c2oc(C(=O)N3CCOCC3)cc21 | 29.5 mg/kg | 3% | 3 | –
CCCCOC(=O)n1c2cc(F)ccc2c2oc(C(=O)N3CCOCC3)cc21 | – | 2% | 1 | –
CC(C)(C)C(=O)n1c2cc(C(F)(F)F)ccc2c2oc(C(=O)N3CCOCC3)cc21 | – | 3% | 1 | –
CCCCCCCn1c2cc(C(F)(F)F)ccc2c2oc(C(=O)N3CCOCC3)cc21 | 17.8 mg/kg | 3% | 3 | –
CCCOC(=O)n1c2cc(C(F)(F)F)ccc2c2oc(C(=O)N3CCOCC3)cc21 | 34.6 mg/kg | 3% | 3 | –
CC(C)=CCn1c2cc(C(F)(F)F)ccc2c2oc(C(=O)N3CCOCC3)cc21 | 10.1 mg/kg | 3% | 3 | –
CC(C)CCn1c2cc(C(F)(F)F)ccc2c2oc(C(=O)N3CCOCC3)cc21 | 5.1 mg/kg | 3% | 3 | –
CC(C)COC(=O)n1c2cc(F)ccc2c2oc(C(=O)N3CCOCC3)cc21 | – | 2% | 1 | –
